Measurements as given in ChEMBL document CHEMBL2203053, “DNA binding acridine-thiazolidinone agents affecting intracellular glutathione” (Bioorg Med Chem, 2012).
The source made the active and inactive calls. The calls are words filed in the database; no cut-off is given here.

Tests used:
HL-60 [1] = experiment: Induction of cell death in human HL60 cells assessed as late apoptotic cells at 2 uM after 24 hrs by FDA/PI staining based flow cytometer (reference value: 0.01%); format: functional
HL-60 [2] = experiment: Induction of cell death in human HL60 cells assessed as late apoptotic cells at 4 uM after 24 hrs by FDA/PI staining based flow cytometer (reference value: 0.01%); format: functional
HL-60 [3] = experiment: Cytotoxicity against human HL60 cells after 72 hrs using trypan blue exclusion staining by DCC method; format: functional, cell-based; conditions: HL-60, 72 h
Procedure, shortened: (§1)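 For trypan blue dye-exclusion direct cell counting, HL-60 cells were seeded at 1 × 10⁵ cells/mL. Compound at 0–10 µM, or 1% DMSO control, was added after 24 h. Viable counts were taken after 24, 48 and 72 h. IC50 (50% inhibition of viability) came from growth curves, as mean ± S.D., n = 3.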

HL-60 [4] = experiment: Induction of cell death in human HL60 cells assessed as necrotic cells at 4 uM after 24 hrs by FDA/PI staining based flow cytometer (reference value: 5.87%); format: functional
HL-60 [5] = experiment: Induction of cell death in human HL60 cells assessed as early apoptotic cells at 4 uM after 24 hrs by FDA/PI staining based flow cytometer (reference value: 3.96%); format: functional
HL-60 [6] = experiment: Induction of cell death in human HL60 cells assessed as viable cells at 4 uM after 24 hrs by FDA/PI staining based flow cytometer (reference value: 90.16%); format: functional; conditions: HL-60, 24 h, read-out: Activity
HL-60 [7] = experiment: Induction of cell death in human HL60 cells assessed as necrotic cells at 2 uM after 24 hrs by FDA/PI staining based flow cytometer (reference value: 5.87%); format: functional
HL-60 [8] = experiment: Induction of cell death in human HL60 cells assessed as early apoptotic cells at 2 uM after 24 hrs by FDA/PI staining based flow cytometer (reference value: 3.96%); format: functional
HL-60 [9] = experiment: Induction of cell death in human HL60 cells assessed as viable cells at 2 uM after 24 hrs by FDA/PI staining based flow cytometer (reference value: 90.16%); format: functional; conditions: HL-60, 24 h, read-out: Activity
HL-60 [10] = experiment: Induction of necrosis in human HL60 cells assessed as cell shrinking at 2.5 uM after 24 hrs by propidium iodide staining based fluorescence microscopy; format: functional
HL-60 [11] = experiment: Cell cycle arrest in human HL60 cells assessed as accumulation at sub G0 phase at 1 uM after 48 hrs by propidium iodide staining based flow cytometry (reference value: 1.93%); format: functional
HL-60 [12] = experiment: Cell cycle arrest in human HL60 cells assessed as accumulation at sub G0 phase at 0.5 uM after 48 hrs by propidium iodide staining based flow cytometry (reference value: 1.93%); format: functional
HL-60 [13] = experiment: Cell cycle arrest in human HL60 cells assessed as accumulation at S phase at 1 uM after 48 hrs by propidium iodide staining based flow cytometry (reference value: 38.96%); format: functional
HL-60 [14] = experiment: Cell cycle arrest in human HL60 cells assessed as accumulation at S phase at 0.5 uM after 48 hrs by propidium iodide staining based flow cytometry (reference value: 38.96%); format: functional
HL-60 [15] = experiment: Cell cycle arrest in human HL60 cells assessed as accumulation at G2 phase at 1 uM after 48 hrs by propidium iodide staining based flow cytometry (reference value: 12.90%); format: functional
HL-60 [16] = experiment: Cell cycle arrest in human HL60 cells assessed as accumulation at G2 phase at 0.5 uM after 48 hrs by propidium iodide staining based flow cytometry (reference value: 12.90%); format: functional
HL-60 [17] = experiment: Cell cycle arrest in human HL60 cells assessed as accumulation at G1 phase at 1 uM after 48 hrs by propidium iodide staining based flow cytometry (reference value: 48.14%); format: functional
HL-60 [18] = experiment: Cell cycle arrest in human HL60 cells assessed as accumulation at G1 phase at 0.5 uM after 48 hrs by propidium iodide staining based flow cytometry (reference value: 48.14%); format: functional
HL-60 [19] = experiment: Induction of oxidative stress in BSO pretreated human HL60 cells assessed as superoxide production at 5 uM treated 6 hrs after BSO addition measured after 1 hr by DHE dye fluorescence microscopy; format: functional, cell-based
Procedure, shortened: (§2)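 HL-60 cells (4 × 10⁵) were cultured 24 h at 37 °C, then given 5 µM for 1 h, with or without 6 h pretreatment with 10 µM L-buthionine-sulfoximine. Dihydroethidium (20 µM) was then added for 20 min at 37 °C. Cells were washed in PBS and superoxide was viewed by fluorescence microscopy. Menadione served as positive control.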

HL-60 [20] = experiment: Induction of oxidative stress in human HL60 cells assessed as superoxide production at 5 uM after 1 hr by DHE dye based fluorescence microscopy; format: functional, cell-based; procedure, shortened: as §2
HL-60 [21] = experiment: Cytotoxicity against BSO pretreated human HL60 cells assessed as cell viability at 1 uM treated 6 hrs after BSO addition measured after 48 hrs by trypan blue exclusion assay; format: functional, cell-based
Procedure, shortened: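 HL-60 cells were pretreated 6 h with L-buthionine-sulfoximine (10 µM), then exposed to 1.5, 3.0 or 1.0 µM compound for 48 h. Viable cells were counted by trypan blue staining and expressed as percentage of all cells.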

HL-60 [22] = experiment: Decrease in intracellular glutathione level in human HL60 cells at 1 uM after 2 to 24 hrs by spectrophotometric analysis; format: functional, cell-based
[23] = Binding affinity to NAC assessed as second order rate constant at 1 mM at pH 6 after 10 mins by UV-visible spectrophotometry
Procedure, shortened: (§3)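 Reaction with N-acetyl-L-cysteine was run in 100 mM Tris/HCl containing 50% DMSO at 25 °C, with final 2c at 20 µM and NAC at 1 mM. pH was 6.0, 6.5 or 7.0. Spectral change was monitored by UV–vis, with the mixture held 10 min. Second-order rate constants k2 (M⁻¹ s⁻¹) are reported.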

[24] = Binding affinity to NAC assessed as second order rate constant at 1 mM at pH 6.5 after 10 mins by UV-visible spectrophotometry; procedure, shortened: as §3
HL-60 [25] = experiment: Drug uptake in human HL60 cells at 10 uM after 10 to 60 mins by RP-HPLC analysis; format: ADME, cell-based; conditions: hl-60, 10 µM
Procedure, shortened: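 HL-60 cells (2 × 10⁶/mL) were exposed to 10 µM for 10 or 60 min, washed twice in PBS and extracted with methanol (1 h, 4 °C). Extract was centrifuged at 6700 × g and injected (20 µL) onto a C18 RP-HPLC column. Mobile phase was methanol/50 mM ammonium formate 80:20, pH 4.5, at 0.5 mL/min and 25 °C, with detection at 370 nm.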

[26] = Binding affinity to NAC assessed as second order rate constant at 1 mM at pH 7 after 10 mins by UV-visible spectrophotometry; procedure, shortened: as §3
A2780 [27] = experiment: Drug uptake in human A2780 cells at 5 uM after 4 hrs by Hoechst staining based fluorescence microscopy; format: ADME, cell-based; conditions: a2780, 4 h
HL-60 [28] = experiment: Drug uptake in human HL60 cells at 5 uM after 4 hrs by Hoechst staining based fluorescence microscopy; format: ADME, cell-based; conditions: hl-60, 4 h
Procedure, shortened: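 HL-60 cells were exposed to 5 µM for 4 h at 37 °C, 5% CO₂, then washed in PBS. Intrinsic blue fluorescence was viewed by optical and fluorescence microscopy. Untreated control cells were stained with Hoechst 33342 (10 µM, 10 min).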

NIH3T3 = experiment: Cytotoxicity against mouse NIH/3T3 cells after 72 hrs by MTT assay; format: cell-based; conditions: NIH3T3, 72 h
A2780 [29] = experiment: Cytotoxicity against human A2780 cells after 72 hrs by MTT assay; format: functional, cell-based; conditions: A2780, 72 h
Procedure, shortened: (§4)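 HL-60, L1210 and A2780 cells were grown in RPMI 1640 with 10% FBS, penicillin and streptomycin at 37 °C, 5% CO₂; HL-60 and A2780 medium also had 2 mM glutamine. Cells were exposed to 0–30 µM for 48 or 72 h. Viability was read by MTT microculture tetrazolium assay and IC50 was determined.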

HL-60 [30] = experiment: Cytotoxicity against human HL60 cells after 48 hrs using trypan blue exclusion staining by DCC method; format: functional, cell-based; conditions: HL-60, 48 h; procedure, shortened: as §1
A2780 [31] = experiment: Cytotoxicity against human A2780 cells after 48 hrs by MTT assay; format: functional, cell-based; conditions: A2780, 48 h; procedure, shortened: as §4
L1210 [32] = experiment: Cytotoxicity against mouse L1210 cells after 72 hrs by MTT assay; format: functional, cell-based; conditions: L1210, 72 h; procedure, shortened: as §4
L1210 [33] = experiment: Cytotoxicity against mouse L1210 cells after 48 hrs by MTT assay; format: functional, cell-based; conditions: L1210, 48 h; procedure, shortened: as §4
HL-60 [34] = experiment: Cytotoxicity against human HL60 cells after 48 hrs by MTT assay; format: functional, cell-based; conditions: HL-60, 48 h; procedure, shortened: as §4
HL-60 [35] = experiment: Cytotoxicity against human HL60 cells after 72 hrs by MTT assay; format: functional, cell-based; conditions: HL-60, 72 h; procedure, shortened: as §4
Nucleic Acid [36] = experiment: Ratio of acridine orange K to compound K for calf thymus DNA by spectrofluorimetry based McGhee von Hippel method; format: nucleic-acid assay; conditions: Bos taurus
Nucleic Acid [37] = experiment: Ratio of daunomycin K to compound K for calf thymus DNA by spectrofluorimetry based McGhee von Hippel method; format: nucleic-acid assay; conditions: Bos taurus
Nucleic Acid [38] = experiment: Ratio of proflavine K to compound K for calf thymus DNA by spectrofluorimetry based McGhee von Hippel method; format: nucleic-acid assay; conditions: Bos taurus
Nucleic Acid [39] = experiment: Binding affinity to calf thymus DNA assessed as intercalation at 26.7 uM by fluorometric titration analysis; format: nucleic-acid assay; conditions: Bos taurus
Procedure, shortened: (§5)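 Fluorescence titration used compound at 26.7 µM in 0.01 M Tris buffer (pH 7.4, 24 °C). ctDNA was added stepwise from 0 to 32 µM bp at 2 µM intervals until spectra stopped changing. Excitation was 384 nm and emission was read at 410–470 nm. Binding constant K was derived by the McGhee–von Hippel method from Scatchard plot data.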

Nucleic Acid [40] = experiment: Binding affinity to calf thymus DNA assessed as binding constant by spectrofluorimetry based McGhee von Hippel method; format: nucleic-acid assay; conditions: Bos taurus; procedure, shortened: as §5
Nucleic Acid [41] = experiment: Binding affinity to calf thymus DNA assessed as melting temperature at 5 uM at pH 7.1 by thermal denaturation assay; format: nucleic-acid assay; conditions: Bos taurus
Nucleic Acid [42] = experiment: Binding affinity to calf thymus DNA assessed as hypochromicity at 25 uM by UV-visible spectrophotometry; format: nucleic-acid assay; conditions: Bos taurus
Procedure, shortened: (§6)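 Absorption spectra were taken in 0.01 M Tris buffer, pH 7.4. Compounds were diluted from DMSO stock to a final 25 µM. Sonicated calf thymus DNA in TE buffer was added at 0–30 µM bp, with concentration set by A260. Shift of λmax (free vs bound) and % hypochromicity were recorded.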

Nucleic Acid [43] = experiment: Binding affinity to calf thymus DNA assessed as bathochromic shift at 25 uM by UV-visible spectrophotometry; format: nucleic-acid assay; conditions: Bos taurus; procedure, shortened: as §6

For `COC(=O)/C=C1\S/C(=N\c2c3ccccc3nc3ccccc23)N(c2ccc(Br)cc2)C1=O`, the Activity (HL-60 [1]) was 0.03%, the Activity (HL-60 [2]) was 0.01% and the IC50 (HL-60 [3]) was 900 nM. The Activity (HL-60 [4]) was 62.62%, the Activity (HL-60 [5]) was 19.57% and the viability at 4 µM (HL-60 [6]) was 17.8%. For the same molecule, the Activity (HL-60 [7]) was 22.87%, the Activity (HL-60 [8]) was 68.64% and the viability at 2 µM (HL-60 [9]) was 8.46%. The Activity (HL-60 [10]) was “Active”, the Activity (HL-60 [11]) was 25.85% and the Activity (HL-60 [12]) was 21.7%. For the same molecule, the Activity (HL-60 [13]) was 11.99%, the Activity (HL-60 [14]) was 38.4% and the Activity (HL-60 [15]) was 5.08%. It also gave an Activity (HL-60 [16]) of 10.56%, an Activity (HL-60 [17]) of 82.93% and an Activity (HL-60 [18]) of 51.04%. For the same molecule, the Activity (HL-60 [19]) was “Active”, the Activity (HL-60 [20]) was “Active” and the Activity (HL-60 [21]) was “Active”. For the same molecule, the Activity (HL-60 [22]) was “Active”, the Activity [23] was 2 M⁻¹ s⁻¹ and the Activity [24] was 3.8 M⁻¹ s⁻¹. The Drug uptake (HL-60 [25]) was “Active”, the Activity [26] was 9.9 M⁻¹ s⁻¹ and the Drug uptake (A2780 [27]) was “Active”. For the same molecule, the Drug uptake (HL-60 [28]) was “Active”, the IC50 (NIH3T3) was 3500 nM and the IC50 (A2780 [29]) was 7700 nM. For the same molecule, the IC50 (HL-60 [30]) was 1600 nM, the IC50 (A2780 [31]) was 12500 nM and the IC50 (L1210 [32]) was 3100 nM. The IC50 (L1210 [33]) was 1700 nM, the IC50 (HL-60 [34]) was 1400 nM and the IC50 (HL-60 [35]) was 1300 nM. It also gave a Ratio (Nucleic Acid [36]) of 10, a Ratio (Nucleic Acid [37]) of 10 and a Ratio (Nucleic Acid [38]) of 10. The Activity (Nucleic Acid [39]) was “Active”, the K (Nucleic Acid [40]) was 5.89 ×10⁶ /M and the Tm (Nucleic Acid [41]) was 81 °C. For the same molecule, the Activity (Nucleic Acid [42]) was 24.2% and the Activity (Nucleic Acid [43]) was “Active”.
